Data set [1] has as its system Hs-578T. In words: Cytotoxicity against human Hs-578T cells assessed as reduction in cell viability measured after 24 hrs by CellTiter-Glo luminescent assay. The format is functional, cell-based. Put shortly:
(§1)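 High-throughput viability screen of test agents across a panel of 22 cancerous and noncancerous human cell lines. Viability was read by CellTiter-Glo luminescence.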
In general terms: ATP-based viability assays read luminescence as a measure of living cells.

Data set [2] has as its system HCC1599. In words: Cytotoxicity against human HCC1599 cells assessed as reduction in cell viability measured after 24 hrs by CellTiter-Glo luminescent assay. The data set is classed as functional, cell-based. The following applies: HCC1599, 24 h. Put shortly:
as §1

The subject of data set [3] is RCK8. In words: Cytotoxicity against human RC-K8 cells assessed as reduction in cell viability measured after 24 hrs by CellTiter-Glo luminescent assay. The data set is classed as functional, cell-based. The note with it: RCK8, 24 h. A digest of the protocol: as §1
Data set [4] is described as follows: Inhibition of IKKalpha/IKKbeta in human HEK293T cells transfected with firefly luciferase gene assessed as inhibition of TNF-alpha-stimulated NF-kappaB signalling preincubated for 1 hr followed by TNF alpha stimulation measured after 3 hrs by luciferase reporter gene assay. The following applies: HEK-293T. The format is cell-based. Put shortly:
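Commercial NF-κB-driven luciferase reporter assay in HEK 293T cells stimulated with TNFα. EC50 was derived from the luminescence readout.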
A general note: In a reporter assay the amount or activity of a reporter protein is the signal.

Data set [5] in a line: Cytotoxicity against human Hs578Bst cells assessed as reduction in cell viability measured after 24 hrs by CellTiter-Glo luminescent assay. The data set is classed as cell-based. Put shortly: as §1
Data set [6] can be described thus: Cytotoxicity against human Hs895SK cells assessed as reduction in cell viability measured after 24 hrs by CellTiter-Glo luminescent assay. The format is cell-based. The note with it: Hs 895.Sk. Put shortly:
as §1

Data set [7] in a line: Cytotoxicity against human Hs888Lu cells assessed as reduction in cell viability measured after 24 hrs by CellTiter-Glo luminescent assay. The format is cell-based. A digest of the protocol: as §1
A short description of data set [8]: Cytotoxicity against human Hs895T cells assessed as reduction in cell viability measured after 24 hrs by CellTiter-Glo luminescent assay. The format is functional, cell-based. A digest of the protocol: as §1
For data set [9], the system named is NCI-H446. In words: Cytotoxicity against human NCI-H446 cells assessed as reduction in cell viability measured after 24 hrs by CellTiter-Glo luminescent assay. The data set is classed as functional, cell-based. The note with it: NCI-H446, 24 h. A digest of the protocol: as §1
The nature of data set [10]: Toxicity in po dosed rat. The data set is classed as organism-based. The following applies: in vivo.
Data set [11] deals with PSN1. Kind of data set: Cytotoxicity against human PSN1 cells assessed as reduction in cell viability measured after 24 hrs by CellTiter-Glo luminescent assay. The data set is classed as functional, cell-based. The note with it: PSN1, 24 h. A digest of the protocol: as §1
Data set [12] deals with CA46. In words: Cytotoxicity against human CA46 cells assessed as reduction in cell viability measured after 24 hrs by CellTiter-Glo luminescent assay. The note with it: CA46, 24 h. The format is functional, cell-based. Put shortly:
as §1

In data set [13] the test system is SUD4. In words: Cytotoxicity against human SU-DHL-4 cells assessed as reduction in cell viability measured after 24 hrs by CellTiter-Glo luminescent assay. The data set is classed as functional, cell-based. The note with it: SU-DHL-4, 24 h. A digest of the protocol:
as §1

For data set [14], the system named is HEK-293T. In words: Cytotoxicity against human HEK293T cells assessed as reduction in cell viability measured after 24 hrs by CellTiter-Glo luminescent assay. The data set is classed as cell-based. Put shortly: as §1
The target in data set [15] is T1, Nuclear factor NF-kappa-B p105 subunit (Homo sapiens, UniProt P19838).
T1 sequence (P19838 whole entry): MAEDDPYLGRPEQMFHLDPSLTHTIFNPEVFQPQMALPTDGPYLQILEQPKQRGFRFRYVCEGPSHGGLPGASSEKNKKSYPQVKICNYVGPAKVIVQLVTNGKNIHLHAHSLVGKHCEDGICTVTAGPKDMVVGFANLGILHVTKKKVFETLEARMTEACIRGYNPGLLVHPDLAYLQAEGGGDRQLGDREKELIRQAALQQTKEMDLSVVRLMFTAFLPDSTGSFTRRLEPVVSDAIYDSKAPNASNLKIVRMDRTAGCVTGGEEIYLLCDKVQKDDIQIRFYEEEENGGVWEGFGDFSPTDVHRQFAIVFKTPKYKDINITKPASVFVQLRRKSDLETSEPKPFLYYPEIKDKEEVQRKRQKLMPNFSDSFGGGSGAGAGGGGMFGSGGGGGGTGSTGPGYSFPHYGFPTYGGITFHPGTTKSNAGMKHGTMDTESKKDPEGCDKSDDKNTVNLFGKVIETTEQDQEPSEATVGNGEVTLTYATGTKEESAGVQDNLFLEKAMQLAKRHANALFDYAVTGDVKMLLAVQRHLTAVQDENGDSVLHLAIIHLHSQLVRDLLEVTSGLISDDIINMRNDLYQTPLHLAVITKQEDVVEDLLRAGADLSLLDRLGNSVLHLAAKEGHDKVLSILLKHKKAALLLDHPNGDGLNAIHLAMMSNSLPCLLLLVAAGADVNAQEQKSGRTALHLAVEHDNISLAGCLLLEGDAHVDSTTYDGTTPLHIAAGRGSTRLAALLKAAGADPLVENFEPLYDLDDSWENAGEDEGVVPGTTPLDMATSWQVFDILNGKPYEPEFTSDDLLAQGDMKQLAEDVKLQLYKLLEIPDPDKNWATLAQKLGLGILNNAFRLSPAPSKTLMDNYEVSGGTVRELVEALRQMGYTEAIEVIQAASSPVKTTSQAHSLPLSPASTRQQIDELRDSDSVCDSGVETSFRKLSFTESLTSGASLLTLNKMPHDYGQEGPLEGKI
Kind of data set: Binding affinity to NF-kappaB p50 (unknown origin) by SPR analysis. For orientation: In SPR one partner is held on a chip, and binding of the other changes the refractive index at the surface.

Data set [16] concerns the target Transcription factor p65 (Homo sapiens, UniProt Q04206). Kind of data set: Binding affinity to NF-kappaB RelA (unknown origin) by SPR analysis.

Results on 2 compounds are retold here after ChEMBL document CHEMBL4725436, “Gibberellin JRA-003: A Selective Inhibitor of Nuclear Translocation of IKKα” (ACS Med Chem Lett, 2020).

Some results are limits rather than exact numbers.

Sequence of Transcription factor p65 (Q04206 whole entry): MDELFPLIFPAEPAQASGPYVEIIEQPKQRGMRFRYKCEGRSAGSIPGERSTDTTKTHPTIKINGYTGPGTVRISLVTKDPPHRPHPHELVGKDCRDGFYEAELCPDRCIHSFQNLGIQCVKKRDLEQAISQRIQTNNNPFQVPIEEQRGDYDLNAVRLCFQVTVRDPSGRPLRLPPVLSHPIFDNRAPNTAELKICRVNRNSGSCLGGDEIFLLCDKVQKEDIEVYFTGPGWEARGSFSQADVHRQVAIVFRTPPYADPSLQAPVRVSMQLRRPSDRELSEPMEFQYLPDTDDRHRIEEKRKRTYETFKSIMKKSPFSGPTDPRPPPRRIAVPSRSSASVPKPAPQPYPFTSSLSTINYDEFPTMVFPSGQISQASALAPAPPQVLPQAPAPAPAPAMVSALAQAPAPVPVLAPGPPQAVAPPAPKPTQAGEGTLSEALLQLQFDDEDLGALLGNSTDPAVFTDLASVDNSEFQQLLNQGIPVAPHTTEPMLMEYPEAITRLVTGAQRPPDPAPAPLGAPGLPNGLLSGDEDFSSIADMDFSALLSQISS

On to `C=C1C[C@]23C[C@@]1(O)CC[C@H]2[C@@]12C=C[C@H](O)[C@@](C)(C(=O)O1)[C@H]2[C@@H]3C(=O)O` [GIBBERELLIN A3], for which the IC50 in data set [1], in [2], in [3], in data set [5], in data set [6] and in data set [7] was above 10 µM throughout. Besides, the IC50 in data set [8], in data set [9], in data set [11], in [12], in data set [13] and in data set [14] was above 10 µM each time. Further, in [4], the EC50 – broadly, the concentration that produces a half-maximal response – is above 100 µM. In addition, the LD50 (usually the dose at which mortality reaches 50%) in data set [10] came to 6300 mg/kg.

For the compound `C=C1C[C@]23C[C@@]1(O)CC[C@@H]2c1cccc(C)c1[C@@H]3C(=O)O`, the Kd – broadly, a measure of binding affinity in units of concentration – in data set [15] amounted to 0.076 µM; in data set [16], 6.34 µM. Also, the IC50 in data set [1], in data set [2], in data set [3], in data set [5], in data set [6] and in [7] was above 10 µM each time. Further, the IC50 in [8], in data set [9], in data set [11], in data set [12], in [13] and in [14] was above 10 µM in each case. Also, the EC50 in [4] was above 100 µM.
